Experimental data reported in ChEMBL document CHEMBL1806353, “Synthesis of antitrypanosomal 1,2-dioxane derivatives based on a natural product scaffold” (Bioorg Med Chem Lett, 2011).

System: Trypanosoma brucei brucei
Assay: Antitrypanosomal activity against blood stream form of Trypanosoma brucei brucei BF427 after 48 hrs by Alamar Blue assay
Assay type: functional, organism-based
Conditions: BF427, 48 h
Method in brief: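 Bloodstream-form T. b. brucei 427, starting inoculum 2 × 10³ parasites per well, exposed to 2-fold serial drug dilutions in HMI-9 with 10% FBS for 48 h at 37 °C, 5% CO₂. Final DMSO no more than 0.08%. Alamar Blue then added for a further 4 h, fluorescence read at 544/590 nm. IC50 from three biological replicates, each averaging three technical replicates.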

Compound	IC50
CCOC(=O)/C=C/[C@@H]1CC[C@@H](CC(=O)OCc2ccccc2)OO1	0.62 µM
O=C(/C=C/[C@@H]1CC[C@@H](CC(=O)OCc2ccccc2)OO1)OCc1ccccc1	0.64 µM
N#CC=C[C@@H]1CC[C@@H](CC(=O)OCc2ccccc2)OO1 (mixture of isomers)	3.14 µM
CCOC(=O)/C=C\[C@@H]1CC[C@@H](CC(=O)OCc2ccccc2)OO1	1.35 µM
CC(=O)/C=C\[C@@H]1CC[C@@H](CC(=O)OCc2ccccc2)OO1	1.88 µM
CC(C)(C)OC(=O)/C=C/[C@@H]1CC[C@@H](CC(=O)OCc2ccccc2)OO1	0.2 µM
O=C(C[C@@H]1CC[C@@H](/C=C/C(=O)c2ccccc2)OO1)OCc1ccccc1	0.51 µM
CC(=O)/C=C/[C@@H]1CC[C@@H](CC(=O)OCc2ccccc2)OO1	0.9 µM
O=C(C[C@@H]1CC[C@@H](/C=C\C(=O)c2ccccc2)OO1)OCc1ccccc1	0.58 µM
N=C(N)c1ccc(OCCCCCOc2ccc(C(=N)N)cc2)cc1	0.86 µM
CC(C)(C)OC(=O)/C=C\[C@@H]1CC[C@@H](CC(=O)OCc2ccccc2)OO1	0.37 µM
C=C[C@@H]1CC[C@@H](CC(=O)OCc2ccccc2)OO1	3.03 µM
O=C(/C=C\[C@@H]1CC[C@@H](CC(=O)OCc2ccccc2)OO1)OCc1ccccc1	0.24 µM
